Data: ChEMBL document CHEMBL3785059, “LC-MS-Guided Isolation of Penicilfuranone A: A New Antifibrotic Furancarboxylic Acid from the Plant Endophytic Fungus Penicillium sp. sh18” (J Nat Prod, 2016)
Calls of active or inactive are those of the source. No cut-off for these calls is given here.

Columns and labels:
[1] = tested on: HSC-T6; assay: Inhibition of TGF-beta-induced CTGF expression in rat HSC-T6 cells after 48 hrs by Western blot analysis; format: functional, cell-based
[2] = tested on: LX2; assay: Inhibition of TGF-beta-induced CTGF expression in human LX2 cells after 48 hrs by Western blot analysis; format: functional, cell-based
[3] = molecular target: T1, Mothers against decapentaplegic homolog 2/homolog 3 (Rattus norvegicus) (UniProt O70436+P84025); assay: Inhibition of TGF-beta1-induced Smad2/3 phosphorylation in rat HSC-T6 cells after 1 hr by Western blot analysis; format: cell-based
Summary of the method: (§1)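 Serum-starved cells (24 h, no FBS) preincubated 2 h with compound at 1, 2 or 4 μM, DMSO or 10 μM SB431542. Then exposed to TGF-β1 at 10 ng/mL final for 1 h. Lysates (30 μg) immunoblotted for phospho-Smad2/3 and Smad7; membranes reprobed for total Smad2/3 and β-actin for loading.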

[4] = molecular target: T2, Mothers against decapentaplegic homolog 2/homolog 3 (Homo sapiens) (UniProt P84022+Q15796); assay: Inhibition of TGF-beta1-induced Smad2/3 phosphorylation in human LX-2 cells after 1 hr by Western blot analysis; format: cell-based; summary of the method: as §1
[5] = tested on: HSC-T6; assay: Inhibition of TGF-beta1-induced decrease of Smad7 expression in rat HSC-T6 cells after 1 hr by Western blot analysis; format: functional, cell-based; summary of the method: as §1
[6] = tested on: LX2; assay: Inhibition of TGF-beta1-induced decrease of Smad7 expression in human LX2 cells after 1 hr by Western blot analysis; format: functional, cell-based; summary of the method: as §1
[7] = tested on: HSC-T6; assay: Effect on Smad2/3 expression in rat HSC-T6 cells at 1 to 4 uM after 1 hr by Western blot analysis; format: functional, cell-based; summary of the method: as §1
[8] = tested on: LX2; assay: Effect on Smad2/3 expression in human LX2 cells at 1 to 4 uM after 1 hr by Western blot analysis; format: functional, cell-based; summary of the method: as §1
[9] = tested on: HSC-T6; assay: Inhibition of TGF-beta-induced alpha-SMA expression in rat HSC-T6 cells at 1 to 4 uM after 48 hrs by Western blot analysis; format: functional, cell-based
Summary of the method: (§2)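 Cells at 70% confluence serum-starved 24 h (passages 18–25). Preincubated 2 h with compound (1, 2 or 4 μM), DMSO vehicle or 10 μM SB431542, then 10 ng/mL human recombinant TGF-β1 added without wash for 48 h. Whole-cell lysates (30 μg protein) run on SDS-PAGE and immunoblotted with β-actin as loading control.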

[10] = tested on: LX2; assay: Inhibition of TGF-beta-induced alpha-SMA expression in human LX2 cells at 1 to 4 uM after 48 hrs by Western blot analysis; format: functional, cell-based; summary of the method: as §2
[11] = tested on: HSC-T6; assay: Inhibition of TGF-beta-induced type-1 collagen expression in rat HSC-T6 cells after 48 hrs by Western blot analysis; format: functional, cell-based; summary of the method: as §2
[12] = Cytotoxicity against human L02 cells at up to 4 uM after 48 hrs by MTT assay; format: cell-based; conditions: l02, 48 h
Summary of the method: (§3)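 MTT (5 mg/mL stock) added for 4 h at 37 °C. Formazan dissolved in DMSO, OD read at 570 nm. Viability given as % of control; mean ± SEM of three independent experiments.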

[13] = Cytotoxicity against rat HSC-T6 cells at up to 4 uM after 48 hrs by MTT assay; format: cell-based; conditions: hsc-t6, 48 h; summary of the method: as §3
[14] = Cytotoxicity against human LX2 cells at up to 4 uM after 48 hrs by MTT assay; format: cell-based; conditions: lx2, 48 h; summary of the method: as §3
[15] = tested on: HSC-T6; assay: Inhibition of TGF-beta-induced vimentin expression in rat HSC-T6 cells at 1 to 4 uM after 48 hrs by Western blot analysis; format: functional, cell-based; summary of the method: as §2
[16] = tested on: LX2; assay: Inhibition of TGF-beta-induced vimentin expression in human LX2 cells at 1 to 4 uM after 48 hrs by Western blot analysis; format: functional, cell-based; summary of the method: as §2
[17] = tested on: LX2; assay: Inhibition of TGF-beta-induced type-1 collagen expression in human LX2 cells after 48 hrs by Western blot analysis; format: functional, cell-based; summary of the method: as §2
[18] = molecular target: T1, Mothers against decapentaplegic homolog 2/homolog 3 (Rattus norvegicus); assay: Inhibition of TGF-beta1-induced Smad2/3 phosphorylation in rat HSC-T6 cells at 10 uM after 1 hr by Western blot analysis; format: cell-based
Summary of the method: (§4)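 HSC-T6 (rat; RPMI 1640) or LX-2 (human; DMEM) cells with 10% FBS, passages 18-25, were grown to 70% confluence and serum-starved 24 h. They were preincubated 2 h with test agent or DMSO, then exposed to TGF-β1 at a final 10 ng/mL for 1 h. Blots of 30 μg lysate were probed for phospho-Smad2/3 and Smad7, then reprobed for total Smad2/3 and β-actin.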

[19] = molecular target: T2, Mothers against decapentaplegic homolog 2/homolog 3 (Homo sapiens); assay: Inhibition of TGF-beta1-induced Smad2/3 phosphorylation in human LX2 cells at 10 uM after 1 hr by Western blot analysis; format: cell-based; summary of the method: as §4
[20] = tested on: HSC-T6; assay: Inhibition of TGF-beta1-induced decrease of Smad7 expression in rat HSC-T6 cells at 10 uM after 1 hr by Western blot analysis; format: functional, cell-based; summary of the method: as §4
[21] = tested on: LX2; assay: Inhibition of TGF-beta1-induced decrease of Smad7 expression in human LX2 cells at 10 uM after 1 hr by Western blot analysis; format: functional, cell-based; summary of the method: as §4
[22] = tested on: HSC-T6; assay: Effect on Smad2/3 expression in rat HSC-T6 cells at 10 uM after 1 hr by Western blot analysis; format: functional, cell-based; summary of the method: as §4
[23] = tested on: LX2; assay: Effect on Smad2/3 expression in human LX2 cells at 10 uM after 1 hr by Western blot analysis; format: functional, cell-based; summary of the method: as §4
[24] = tested on: HSC-T6; assay: Inhibition of TGF-beta-induced vimentin expression in rat HSC-T6 cells at 10 uM after 48 hrs by Western blot analysis; format: functional, cell-based
Summary of the method: (§5)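 Rat HSC-T6 (RPMI 1640) or human LX-2 (DMEM) cells, passages 18-25, at 70% confluence were serum-deprived for 24 h. After 2 h pretreatment with agent or DMSO vehicle, TGF-β1 was added without washing at a final 10 ng/mL for 48 h. Whole-cell lysates (30 μg) were blotted for vimentin, with β-actin as the loading control.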

[25] = tested on: LX2; assay: Inhibition of TGF-beta-induced vimentin expression in human LX2 cells at 10 uM after 48 hrs by Western blot analysis; format: functional, cell-based; summary of the method: as §5

T2 sequence (P84022 whole entry, looked up): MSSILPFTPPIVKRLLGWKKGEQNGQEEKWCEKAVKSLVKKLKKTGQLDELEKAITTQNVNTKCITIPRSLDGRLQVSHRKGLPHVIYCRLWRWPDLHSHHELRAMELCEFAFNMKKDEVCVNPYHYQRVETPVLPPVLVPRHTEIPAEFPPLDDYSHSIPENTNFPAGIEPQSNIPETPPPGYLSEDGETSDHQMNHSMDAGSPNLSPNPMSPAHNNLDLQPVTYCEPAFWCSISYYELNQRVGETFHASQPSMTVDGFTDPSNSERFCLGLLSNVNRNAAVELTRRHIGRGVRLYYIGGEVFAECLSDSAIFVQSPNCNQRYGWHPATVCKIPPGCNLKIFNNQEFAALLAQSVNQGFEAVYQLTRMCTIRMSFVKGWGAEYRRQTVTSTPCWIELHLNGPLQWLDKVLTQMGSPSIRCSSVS
T2 sequence (Q15796 whole entry, looked up): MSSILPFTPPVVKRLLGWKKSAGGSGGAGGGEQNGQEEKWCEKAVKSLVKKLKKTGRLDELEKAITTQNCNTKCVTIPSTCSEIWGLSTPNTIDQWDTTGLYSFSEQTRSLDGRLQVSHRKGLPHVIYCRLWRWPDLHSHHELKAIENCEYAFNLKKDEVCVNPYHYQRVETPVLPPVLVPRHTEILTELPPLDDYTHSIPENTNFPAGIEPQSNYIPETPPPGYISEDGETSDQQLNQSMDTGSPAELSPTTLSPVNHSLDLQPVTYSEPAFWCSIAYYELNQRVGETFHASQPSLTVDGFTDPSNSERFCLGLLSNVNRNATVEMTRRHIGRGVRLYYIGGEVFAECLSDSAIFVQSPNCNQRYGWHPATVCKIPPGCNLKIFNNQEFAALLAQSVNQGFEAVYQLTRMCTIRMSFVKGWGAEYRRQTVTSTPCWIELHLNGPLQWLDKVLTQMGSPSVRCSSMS
T1 sequence (O70436 whole entry, looked up): as the sequence (Q15796 whole entry, looked up) above, with P90A, I93V, N154S counted along it
T1 sequence (P84025 whole entry, looked up): as the sequence (P84022 whole entry, looked up) above

For CC/C=C/C=C/[C@@]1(C)OC([C@H]2[C@@H](C)C(=O)c3cc(OC)c(O)c(O)c3[C@@]2(C)O)=C(C(=O)OC)C1=O, the inhibition [1] was “Dose-dependent effect”, the inhibition [2] was “Dose-dependent effect” and the inhibition [3] was “Dose-dependent effect”. The inhibition [4] was “Dose-dependent effect”, the inhibition [5] was “Dose-dependent effect” and the inhibition [6] was “Dose-dependent effect”. The Activity [7] was “inactive”, the Activity [8] was “inactive” and the inhibition [9] was “Active”. The inhibition [10] was “Active”, the inhibition [11] was “Dose-dependent effect” and the Activity [12] was “Non-toxic”. For the same compound, the Activity [13] was “Non-toxic”, the Activity [14] was “Non-toxic” and the inhibition [15] was “Active”. For the same compound, the inhibition [16] was “Active” and the inhibition [17] was “Dose-dependent effect”.

With NC(=O)c1ccc(-c2nc(-c3ccccn3)c(-c3ccc4c(c3)OCO4)[nH]2)cc1 the inhibition [18] was “Dose-dependent effect”, the inhibition [19] was “Dose-dependent effect” and the inhibition [20] was “Dose-dependent effect”. The inhibition [21] was “Dose-dependent effect”, the Activity [22] was “inactive” and the Activity [23] was “inactive”. The inhibition [24] was “Active” and the inhibition [25] was “Active”.
